Results taken from ChEMBL document CHEMBL1153735, “Synthesis and in vitro cytostatic activity of new beta-D-arabino furan[1',2':4,5]oxazolo- and arabino-pyrimidinone derivatives” (Eur J Med Chem, 2010).
pEC50, pIC50: −log10 of the molar value. Active and inactive are the calls of the source. The calls are words filed in the database; no cut-off is given here.

How the values were obtained:
L1210 = experiment: Cytotoxicity against mouse L1210 cells after 2 days; assay type: functional, cell-based; settings: L1210, 48 h
In short: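 L1210 cells at 300,000–500,000 cells/mL were added to an equal volume of diluted compound. After 2 days at 37 °C, cells were counted with a Coulter counter. IC50 is the concentration that inhibits proliferation by 50%.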

CCRF-CEM = experiment: Cytotoxicity against human CEM cells after 2 days; assay type: functional, cell-based; settings: for pIC50: Homo sapiens, CCRF-CEM, 48 h
[1] = Cytotoxicity against human Molt4/C8 cells after 2 days; assay type: functional, cell-based; settings: MOLT-4, 48 h
Punta Toro virus = experiment: Antiviral activity against Punta Toro virus infected in african green monkey Vero cells assessed as inhibition of virus induced cytopathic effect; assay type: functional, organism-based
In short: (§1)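 Confluent monolayers in 96-well plates were infected with 100 CCID50 of virus, with 1 h adsorption before residual virus was removed. Cultures were then kept with test compound at 200, 40 or 8 μM. Cytopathic effect was scored once it was complete in untreated infected controls.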

Sindbis virus = experiment: Antiviral activity against Sindbis virus infected in african green monkey Vero cells assessed as inhibition of virus induced cytopathic effect; assay type: functional, organism-based; in short: as §1
Human respirovirus 3 = experiment: Antiviral activity against Parainfluenza virus 3 infected in african green monkey Vero cells assessed as inhibition of virus induced cytopathic effect; assay type: functional, organism-based; in short: as §1
Vaccinia virus = experiment: Antiviral activity against Vaccinia virus infected in human HEL cells assessed as inhibition of virus induced cytopathic effect; assay type: functional, organism-based; settings: Orthopoxvirus vaccinia
Feline coronavirus = experiment: Antiviral activity against Feline coronavirus infected in CRFK cells assessed as inhibition of virus induced cytopathic effect; assay type: functional, organism-based; in short: as §1
[2] = tested on: Vesicular stomatitis virus; experiment: Antiviral activity against VSV infected in human HEL cells assessed as inhibition of virus induced cytopathic effect; assay type: functional, organism-based
Human alphaherpesvirus 2 = experiment: Antiviral activity against HSV2 G infected in human HEL cells assessed as inhibition of virus induced cytopathic effect; assay type: functional, organism-based; settings: strain G; in short: as §1
Influenza A virus [3] = experiment: Antiviral activity against influenza A H3N2 virus infected in […] cells assessed as inhibition of virus induced cytopathic effect; assay type: functional, organism-based
Influenza A virus [4] = experiment: Antiviral activity against influenza A H1N1 virus infected in […] cells assessed as inhibition of virus induced cytopathic effect; assay type: functional, organism-based
Influenza B virus = experiment: Antiviral activity against influenza B virus infected in MDCK cells assessed as inhibition of virus induced cytopathic effect; assay type: functional, organism-based
[5] = tested on: Mammalian orthoreovirus 1; experiment: Antiviral activity against Reovirus 1 infected in african green monkey Vero cells assessed as inhibition of virus induced cytopathic effect; assay type: functional, organism-based; in short: as §1
Human alphaherpesvirus 1 = experiment: Antiviral activity against HSV1 KOS infected in human HEL cells assessed as inhibition of virus induced cytopathic effect; assay type: functional, organism-based; in short: as §1

Question: With `O=c1[nH]c2c(c(=O)n1[C@@H]1O[C@H](CO)[C@@H](O)[C@@H]1O)CCCC2` as the compound, how does the pIC50 (L1210) read?
Answer: The pIC50 was < 3.30.

Question: What about the pIC50 (CCRF-CEM) of the same compound?
Answer: The pIC50 was < 3.30.

Question: What about the pIC50 [1] of the same compound?
Answer: Its pIC50 is < 3.30.

Question: Which results are given for `Nc1ccn([C@@H]2O[C@H](CO)[C@@H](O)[C@@H]2O)c(=O)n1` [CYTARABINE]?
Answer: pIC50 (L1210): 7.62; pIC50 (CCRF-CEM): 7.62

Question: With `O=c1c2c(nc3n1[C@@H]1[C@H](O3)O[C@H](CO)[C@H]1O)CCCC2` as the compound, how does the pIC50 (L1210) read?
Answer: The pIC50 was < 3.30.

Question: And the pIC50 (CCRF-CEM)?
Answer: Its pIC50 is < 3.30.

Question: What about the pIC50 [1] of the same compound?
Answer: The pIC50 was < 3.30.

Question: Which results are given for `CC(C)(C)[Si](C)(C)OC[C@H]1O[C@H]2Oc3nc(=O)c4c(n3[C@H]2[C@@H]1O[Si](C)(C)C(C)(C)C)CCCC4`?
Answer: pIC50 (L1210): 3.64; pIC50 (CCRF-CEM): 3.67; pIC50 [1]: 3.73

Question: With `CC(=O)c1cnc2n(c1=O)[C@@H]1[C@H](O2)O[C@H](CO[Si](C)(C)C(C)(C)C)[C@H]1O[Si](C)(C)C(C)(C)C` as the compound, how does the pIC50 (L1210) read?
Answer: Its pIC50 is 5.22.

Question: What about the pIC50 (CCRF-CEM) of the same compound?
Answer: The pIC50 was 5.12.

Question: What about the pIC50 [1] of the same compound?
Answer: Its pIC50 is 5.10.

Question: With `CN(C)/C=N\C1=N[C@@H]2[C@H](O1)O[C@H](CO)[C@H]2O` as the compound, how does the pIC50 (L1210) read?
Answer: The pIC50 was < 3.30.

Question: And the pIC50 (CCRF-CEM)?
Answer: The pIC50 was < 3.30.

Question: What about the pIC50 [1] of the same compound?
Answer: Its pIC50 is < 3.30.

Question: With `CCOC(=O)c1cnc2n(c1=O)[C@@H]1[C@H](O2)O[C@H](CO)[C@H]1O` as the compound, how does the pIC50 (L1210) read?
Answer: The pIC50 was < 3.30.

Question: What about the pIC50 (CCRF-CEM) of the same compound?
Answer: The pIC50 was < 3.30.

Question: And the pIC50 [1]?
Answer: The pIC50 was < 3.30.

Question: With `O=c1[nH]c(=O)n([C@@H]2O[C@H](CO)[C@@H](O)[C@@H]2O)c2c1CCCC2` as the compound, how does the pIC50 (L1210) read?
Answer: The pIC50 was < 3.30.

Question: And the pIC50 (CCRF-CEM)?
Answer: Its pIC50 is < 3.30.

Question: What about the pIC50 [1] of the same compound?
Answer: The pIC50 was < 3.30.

Question: With `CCOC(=O)c1c[nH]c(=O)n([C@@H]2O[C@H](CO)[C@@H](O)[C@@H]2O)c1=O` as the compound, how does the pIC50 (L1210) read?
Answer: Its pIC50 is < 3.30.

Question: And the pIC50 (CCRF-CEM)?
Answer: Its pIC50 is < 3.30.

Question: What about the pIC50 [1] of the same compound?
Answer: The pIC50 was < 3.30.

Question: What does the source list for `O=c1nc2n(c3c1CCCC3)[C@@H]1[C@H](O2)O[C@H](CO)[C@H]1O`?
Answer: pIC50 (L1210): < 3.30; pIC50 (CCRF-CEM): < 3.30; pIC50 [1]: < 3.30

Question: Which Activity (Punta Toro virus) does the source give for `CC(C)(C)[Si](C)(C)OC[C@H]1O[C@H]2Oc3nc4c(c(=O)n3[C@H]2[C@@H]1O[Si](C)(C)C(C)(C)C)CCCC4` here?
Answer: Its Activity is “inactive”.

Question: And the Activity (Sindbis virus)?
Answer: The Activity was “inactive”.

Question: What about the pIC50 (L1210) of the same compound?
Answer: The pIC50 was 3.70.

Question: And the Activity (Human respirovirus 3)?
Answer: The Activity was “inactive”.

Question: What about the pEC50 (Vaccinia virus) of the same compound?
Answer: The pEC50 was 4.35.

Question: And the pIC50 (CCRF-CEM)?
Answer: The pIC50 was 3.90.

Question: And the EC50 (CCRF-CEM; ccrf-cem)?
Answer: The EC50 was “Not Active”.

Question: What about the Activity (Feline coronavirus) of the same compound?
Answer: Its Activity is “inactive”.

Question: And the Activity [2]?
Answer: The Activity was “inactive”.

Question: And the Activity (Human alphaherpesvirus 2)?
Answer: Its Activity is “inactive”.

Question: What about the Activity (Influenza A virus [3]) of the same compound?
Answer: The Activity was “inactive”.

Question: And the Activity (Influenza A virus [4])?
Answer: The Activity was “inactive”.

Question: And the pIC50 [1]?
Answer: Its pIC50 is 3.89.

Question: And the Activity (Influenza B virus)?
Answer: The Activity was “inactive”.

Question: What about the Activity [5] of the same compound?
Answer: The Activity was “inactive”.

Question: What about the Activity (Human alphaherpesvirus 1) of the same compound?
Answer: The Activity was “inactive”.

Question: With `CN(C)/C=N\C1=N[C@@H]2[C@H](O1)O[C@H](CO[Si](C)(C)C(C)(C)C)[C@H]2O[Si](C)(C)C(C)(C)C` as the compound, how does the pIC50 (L1210) read?
Answer: Its pIC50 is 3.60.

Question: What about the pIC50 (CCRF-CEM) of the same compound?
Answer: Its pIC50 is 3.67.

Question: What about the pIC50 [1] of the same compound?
Answer: Its pIC50 is 3.65.

Question: With `C/C(N)=C1/C=NC(=O)N([C@@H]2O[C@H](CO[Si](C)(C)C(C)(C)C)[C@@H](O[Si](C)(C)C(C)(C)C)[C@@H]2O)C1=O` as the compound, how does the pIC50 (CCRF-CEM) read?
Answer: The pIC50 was 4.77.

Question: What about the pIC50 [1] of the same compound?
Answer: Its pIC50 is 4.74.

Question: Which results are given for `CC(=O)c1cnc2n(c1=O)[C@@H]1[C@H](O2)O[C@H](CO)[C@H]1O`?
Answer: pIC50 (L1210): 3.51; pIC50 (CCRF-CEM): 3.60; pIC50 [1]: 3.42

Question: With `CC(=O)c1c[nH]c(=O)n([C@@H]2O[C@H](CO)[C@@H](O)[C@@H]2O)c1=O` as the compound, how does the pIC50 (L1210) read?
Answer: The pIC50 was < 3.30.

Question: And the pIC50 (CCRF-CEM)?
Answer: The pIC50 was < 3.30.

Question: What about the pIC50 [1] of the same compound?
Answer: The pIC50 was < 3.30.

Question: With `C/C(N)=C1/C=NC(=O)N([C@@H]2O[C@H](CO)[C@@H](O)[C@@H]2O)C1=O` as the compound, how does the pIC50 (L1210) read?
Answer: The pIC50 was 3.68.

Question: And the pIC50 (CCRF-CEM)?
Answer: Its pIC50 is 3.66.

Question: And the pIC50 [1]?
Answer: Its pIC50 is 3.52.
